# Test system: Escherichia coli
# Experiment: Minimum inhibitory concentration against Escherichia coli strain SM101
# Type: functional
row,Compound,MIC [µg/mL]
1,CC1(C)C2CC[C@]3(C)OB(CC[C@H](NC(=O)OCc4ccccc4)C(=O)O)O[C@]13C2,> 64
2,CC(C)(C)OC(=O)NCCCB1O[C@@]2(C)CCC3C[C@@]2(O1)C3(C)C,8
3,CC1(C)C2CC[C@]3(C)OB(CCCN)O[C@]13C2,> 64
4,COC(=O)[C@@H](N)CCB1O[C@@]2(C)CCC3C[C@@]2(O1)C3(C)C,> 64
5,COC(=O)[C@H](CCB1O[C@@]2(C)CCC3C[C@@]2(O1)C3(C)C)NC(=O)OCc1ccccc1,> 64
6,CC(C)(C)OC(=O)[C@@H](N)CCB1O[C@@]2(C)CCC3C[C@@]2(O1)C3(C)C,8
7,COC(=O)[C@@H](N)CCB(O)O,> 64
8,N[C@@H](CCB(O)O)C(=O)O,> 64
9,CC1(C)C2CC[C@]3(C)OB(CC[C@H](NC(=O)CN)C(=O)O)O[C@]13C2,> 64
10,CNC(=O)[C@@H](N)CCB1O[C@@]2(C)CCC3C[C@@]2(O1)C3(C)C,64

# Biological target: T1, Aspartyl/glutamyl-tRNA(Asn/Gln) amidotransferase subunit A (Streptococcus pyogenes serotype M1, UniProt Q99YC0)
# Experiment: In vitro inhibitory concentration against Glutaminase activity of bacterial Glu-tRNA-Gln […] (Glu-AdT)
# Summary of the method: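 S. pyogenes Glu-AdT, glutaminase-only reaction with no ATP or tRNA. Gln at 2×Km. Inhibitor titrated over […]. Enzyme pre-incubated 15 min with inhibitor, then started with Gln. Reaction buffer was 50 mM HEPES, 25 mM MgCl₂, 15 mM KCl, 1% DMSO, pH 7. IC50 determined in duplicate.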
# T1 sequence (Q99YC0 whole entry, looked up): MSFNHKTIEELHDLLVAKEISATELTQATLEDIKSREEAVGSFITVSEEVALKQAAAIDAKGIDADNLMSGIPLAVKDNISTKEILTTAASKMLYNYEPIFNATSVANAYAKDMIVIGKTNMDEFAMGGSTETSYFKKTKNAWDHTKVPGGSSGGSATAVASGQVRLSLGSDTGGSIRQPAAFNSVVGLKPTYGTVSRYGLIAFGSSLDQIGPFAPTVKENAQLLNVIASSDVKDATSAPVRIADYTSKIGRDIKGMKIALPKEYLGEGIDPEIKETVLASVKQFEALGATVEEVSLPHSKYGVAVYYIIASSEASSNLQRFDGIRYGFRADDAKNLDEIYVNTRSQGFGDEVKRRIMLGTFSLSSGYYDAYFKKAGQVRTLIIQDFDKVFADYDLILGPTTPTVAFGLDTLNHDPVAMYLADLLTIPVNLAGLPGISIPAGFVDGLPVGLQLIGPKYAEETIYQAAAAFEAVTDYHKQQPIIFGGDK
row,Compound,IC50 [µM]
1,CC1(C)C2CC[C@]3(C)OB(CC[C@H](NC(=O)OCc4ccccc4)C(=O)O)O[C@]13C2,> 80
2,CC(C)(C)OC(=O)NCCCB1O[C@@]2(C)CCC3C[C@@]2(O1)C3(C)C,> 80
3,CC1(C)C2CC[C@]3(C)OB(CCCN)O[C@]13C2,> 80
4,COC(=O)[C@@H](N)CCB1O[C@@]2(C)CCC3C[C@@]2(O1)C3(C)C,1.5
5,COC(=O)[C@H](CCB1O[C@@]2(C)CCC3C[C@@]2(O1)C3(C)C)NC(=O)OCc1ccccc1,> 80
6,CC(C)(C)OC(=O)[C@@H](N)CCB1O[C@@]2(C)CCC3C[C@@]2(O1)C3(C)C,> 80
7,COC(=O)[C@@H](N)CCB(O)O,1.3
8,N[C@@H](CCB(O)O)C(=O)O,1.6
9,CC1(C)C2CC[C@]3(C)OB(CC[C@H](NC(=O)CN)C(=O)O)O[C@]13C2,> 80
10,CNC(=O)[C@@H](N)CCB1O[C@@]2(C)CCC3C[C@@]2(O1)C3(C)C,> 80

# Biological target: T1, Aspartyl/glutamyl-tRNA(Asn/Gln) amidotransferase subunit A
# Experiment: In vitro inhibitory concentration against transferase activity of bacterial Glu-tRNA-Gln […] (Glu-AdT)
# Summary of the method: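 S. pyogenes Glu-AdT, Gln-dependent transferase reaction. Substrates were Glu-tRNAGln at >10×Km, ATP at 2×Km and Gln at 0.5×Km. Inhibitor titrated over […]. Enzyme pre-incubated 15 min with inhibitor, Glu-tRNAGln and ATP, then started with Gln. Buffer was 50 mM HEPES, 25 mM MgCl₂, 15 mM KCl, 1% DMSO, pH 7. IC50 determined in duplicate.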
row,Compound,IC50 [µM]
1,CC(C)(C)OC(=O)NCCCB1O[C@@]2(C)CCC3C[C@@]2(O1)C3(C)C,> 20
2,CC1(C)C2CC[C@]3(C)OB(CCCN)O[C@]13C2,> 20
3,COC(=O)[C@@H](N)CCB1O[C@@]2(C)CCC3C[C@@]2(O1)C3(C)C,0.07
4,COC(=O)[C@H](CCB1O[C@@]2(C)CCC3C[C@@]2(O1)C3(C)C)NC(=O)OCc1ccccc1,> 20
5,COC(=O)[C@@H](N)CCB(O)O,0.05
6,N[C@@H](CCB(O)O)C(=O)O,0.1
7,CC1(C)C2CC[C@]3(C)OB(CC[C@H](NC(=O)CN)C(=O)O)O[C@]13C2,> 20
8,CNC(=O)[C@@H](N)CCB1O[C@@]2(C)CCC3C[C@@]2(O1)C3(C)C,35

# Test system: Enterococcus faecalis
# Experiment: Tested for minimal growth inhibitory concentration against […] ATCC 29212
# Type: functional
row,Compound,MIC [µg/mL]
1,CC1(C)C2CC[C@]3(C)OB(CC[C@H](NC(=O)OCc4ccccc4)C(=O)O)O[C@]13C2,> 64
2,CC(C)(C)OC(=O)NCCCB1O[C@@]2(C)CCC3C[C@@]2(O1)C3(C)C,> 64
3,CC1(C)C2CC[C@]3(C)OB(CCCN)O[C@]13C2,> 64
4,COC(=O)[C@@H](N)CCB1O[C@@]2(C)CCC3C[C@@]2(O1)C3(C)C,4
5,COC(=O)[C@H](CCB1O[C@@]2(C)CCC3C[C@@]2(O1)C3(C)C)NC(=O)OCc1ccccc1,> 64
6,CC(C)(C)OC(=O)[C@@H](N)CCB1O[C@@]2(C)CCC3C[C@@]2(O1)C3(C)C,> 64
7,COC(=O)[C@@H](N)CCB(O)O,3
8,N[C@@H](CCB(O)O)C(=O)O,8
9,CC1(C)C2CC[C@]3(C)OB(CC[C@H](NC(=O)CN)C(=O)O)O[C@]13C2,8
10,CNC(=O)[C@@H](N)CCB1O[C@@]2(C)CCC3C[C@@]2(O1)C3(C)C,> 64

# Test system: Staphylococcus aureus
# Experiment: Tested for minimal growth inhibitory concentration against Staphylococcus aureus ATCC 29213
# Type: functional
row,Compound,MIC [µg/mL]
1,CC1(C)C2CC[C@]3(C)OB(CC[C@H](NC(=O)OCc4ccccc4)C(=O)O)O[C@]13C2,> 64
2,CC(C)(C)OC(=O)NCCCB1O[C@@]2(C)CCC3C[C@@]2(O1)C3(C)C,> 64
3,CC1(C)C2CC[C@]3(C)OB(CCCN)O[C@]13C2,> 64
4,COC(=O)[C@@H](N)CCB1O[C@@]2(C)CCC3C[C@@]2(O1)C3(C)C,> 64
5,COC(=O)[C@H](CCB1O[C@@]2(C)CCC3C[C@@]2(O1)C3(C)C)NC(=O)OCc1ccccc1,> 64
6,CC(C)(C)OC(=O)[C@@H](N)CCB1O[C@@]2(C)CCC3C[C@@]2(O1)C3(C)C,> 64
7,COC(=O)[C@@H](N)CCB(O)O,> 64
8,N[C@@H](CCB(O)O)C(=O)O,> 64
9,CC1(C)C2CC[C@]3(C)OB(CC[C@H](NC(=O)CN)C(=O)O)O[C@]13C2,> 64
10,CNC(=O)[C@@H](N)CCB1O[C@@]2(C)CCC3C[C@@]2(O1)C3(C)C,> 64

# Test system: Staphylococcus epidermidis
# Experiment: Tested for minimal growth inhibitory concentration against Staphylococcus epidermidis ATCC 51625
# Type: functional
row,Compound,MIC [µg/mL]
1,COC(=O)[C@@H](N)CCB1O[C@@]2(C)CCC3C[C@@]2(O1)C3(C)C,> 64
2,COC(=O)[C@@H](N)CCB(O)O,> 64
3,N[C@@H](CCB(O)O)C(=O)O,> 64

# Test system: Escherichia coli
# Experiment: Minimum inhibitory concentration against Escherichia coli strain tolC
# Type: functional
row,Compound,MIC [µg/mL]
1,CC1(C)C2CC[C@]3(C)OB(CC[C@H](NC(=O)OCc4ccccc4)C(=O)O)O[C@]13C2,> 64
2,CC(C)(C)OC(=O)NCCCB1O[C@@]2(C)CCC3C[C@@]2(O1)C3(C)C,8
3,CC1(C)C2CC[C@]3(C)OB(CCCN)O[C@]13C2,> 64
4,COC(=O)[C@@H](N)CCB1O[C@@]2(C)CCC3C[C@@]2(O1)C3(C)C,> 64
5,COC(=O)[C@H](CCB1O[C@@]2(C)CCC3C[C@@]2(O1)C3(C)C)NC(=O)OCc1ccccc1,> 64
6,CC(C)(C)OC(=O)[C@@H](N)CCB1O[C@@]2(C)CCC3C[C@@]2(O1)C3(C)C,8
7,COC(=O)[C@@H](N)CCB(O)O,> 64
8,N[C@@H](CCB(O)O)C(=O)O,> 64
9,CC1(C)C2CC[C@]3(C)OB(CC[C@H](NC(=O)CN)C(=O)O)O[C@]13C2,> 64
10,CNC(=O)[C@@H](N)CCB1O[C@@]2(C)CCC3C[C@@]2(O1)C3(C)C,64

# Test system: Staphylococcus aureus
# Experiment: Tested for minimal growth inhibitory concentration against Staphylococcus aureus ATCC 25923
# Type: functional
row,Compound,MIC [µg/mL]
1,COC(=O)[C@@H](N)CCB1O[C@@]2(C)CCC3C[C@@]2(O1)C3(C)C,> 64
2,COC(=O)[C@@H](N)CCB(O)O,> 64
3,N[C@@H](CCB(O)O)C(=O)O,> 64

# Test system: Staphylococcus aureus
# Experiment: Tested for minimal growth inhibitory concentration against Staphylococcus aureus ATCC 4330
# Type: functional
row,Compound,MIC [µg/mL]
1,COC(=O)[C@@H](N)CCB1O[C@@]2(C)CCC3C[C@@]2(O1)C3(C)C,> 64
2,COC(=O)[C@@H](N)CCB(O)O,> 64
3,N[C@@H](CCB(O)O)C(=O)O,> 64

# Test system: Streptococcus pyogenes
# Experiment: Tested for minimal growth inhibitory concentration against Streptococcus pyogenes ATCC 13709
# Type: functional
row,Compound,MIC [µg/mL]
1,CC1(C)C2CC[C@]3(C)OB(CC[C@H](NC(=O)OCc4ccccc4)C(=O)O)O[C@]13C2,> 64
2,CC(C)(C)OC(=O)NCCCB1O[C@@]2(C)CCC3C[C@@]2(O1)C3(C)C,> 64
3,COC(=O)[C@@H](N)CCB1O[C@@]2(C)CCC3C[C@@]2(O1)C3(C)C,8
4,COC(=O)[C@H](CCB1O[C@@]2(C)CCC3C[C@@]2(O1)C3(C)C)NC(=O)OCc1ccccc1,64
5,CC(C)(C)OC(=O)[C@@H](N)CCB1O[C@@]2(C)CCC3C[C@@]2(O1)C3(C)C,> 64
6,COC(=O)[C@@H](N)CCB(O)O,6
7,N[C@@H](CCB(O)O)C(=O)O,8
8,CC1(C)C2CC[C@]3(C)OB(CC[C@H](NC(=O)CN)C(=O)O)O[C@]13C2,> 64
9,CNC(=O)[C@@H](N)CCB1O[C@@]2(C)CCC3C[C@@]2(O1)C3(C)C,32

# Test system: Streptococcus pneumoniae
# Experiment: Tested for minimal growth inhibitory concentration against Streptococcus pneumoniae ATCC 49619
# Type: functional
row,Compound,MIC [µg/mL]
1,COC(=O)[C@@H](N)CCB1O[C@@]2(C)CCC3C[C@@]2(O1)C3(C)C,2
2,COC(=O)[C@@H](N)CCB(O)O,2
3,N[C@@H](CCB(O)O)C(=O)O,3
4,CC1(C)C2CC[C@]3(C)OB(CC[C@H](NC(=O)CN)C(=O)O)O[C@]13C2,> 64
5,CNC(=O)[C@@H](N)CCB1O[C@@]2(C)CCC3C[C@@]2(O1)C3(C)C,32

# Test system: Helicobacter pylori
# Experiment: Tested for minimal growth inhibitory concentration against Helicobacter pylori ATCC 43629
# Type: functional
# Summary of the method: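 Broth dilution in Brain–Heart Infusion broth with 0.25% yeast extract and 10% horse serum. Inoculum was 6×10⁵ CFU per well, incubated 72 h at 37 °C under 10% CO₂. Highest concentration tested was 64. NCCLS-recommended control antibiotics tracked strain performance.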
row,Compound,MIC [µg/mL]
1,CC1(C)C2CC[C@]3(C)OB(CC[C@H](NC(=O)OCc4ccccc4)C(=O)O)O[C@]13C2,> 64
2,CC(C)(C)OC(=O)NCCCB1O[C@@]2(C)CCC3C[C@@]2(O1)C3(C)C,> 64
3,CC1(C)C2CC[C@]3(C)OB(CCCN)O[C@]13C2,> 64
4,COC(=O)[C@@H](N)CCB1O[C@@]2(C)CCC3C[C@@]2(O1)C3(C)C,64
5,COC(=O)[C@H](CCB1O[C@@]2(C)CCC3C[C@@]2(O1)C3(C)C)NC(=O)OCc1ccccc1,32
6,CC(C)(C)OC(=O)[C@@H](N)CCB1O[C@@]2(C)CCC3C[C@@]2(O1)C3(C)C,> 64
7,COC(=O)[C@@H](N)CCB(O)O,32
8,N[C@@H](CCB(O)O)C(=O)O,32
9,CNC(=O)[C@@H](N)CCB1O[C@@]2(C)CCC3C[C@@]2(O1)C3(C)C,> 64

# Test system: Staphylococcus epidermidis
# Experiment: Tested for minimal growth inhibitory concentration against Staphylococcus epidermidis ATCC 12228
# Type: functional
row,Compound,MIC [µg/mL]
1,COC(=O)[C@@H](N)CCB1O[C@@]2(C)CCC3C[C@@]2(O1)C3(C)C,> 64
2,COC(=O)[C@@H](N)CCB(O)O,> 64
3,N[C@@H](CCB(O)O)C(=O)O,> 64

# Test system: not listed separately
# Experiment: Tested for mammalian cellular toxicity expressed as IC50
# Type: functional
row,Compound,IC50 [µM]
1,CC1(C)C2CC[C@]3(C)OB(CC[C@H](NC(=O)OCc4ccccc4)C(=O)O)O[C@]13C2,> 100
2,CC1(C)C2CC[C@]3(C)OB(CCCN)O[C@]13C2,> 100
3,COC(=O)[C@@H](N)CCB1O[C@@]2(C)CCC3C[C@@]2(O1)C3(C)C,> 100
4,COC(=O)[C@H](CCB1O[C@@]2(C)CCC3C[C@@]2(O1)C3(C)C)NC(=O)OCc1ccccc1,> 100
5,CC(C)(C)OC(=O)[C@@H](N)CCB1O[C@@]2(C)CCC3C[C@@]2(O1)C3(C)C,> 100
6,COC(=O)[C@@H](N)CCB(O)O,> 100
7,N[C@@H](CCB(O)O)C(=O)O,> 100
8,CNC(=O)[C@@H](N)CCB1O[C@@]2(C)CCC3C[C@@]2(O1)C3(C)C,> 100

# Test system: Staphylococcus carnosus
# Experiment: Tested for minimal growth inhibitory concentration against Staphylococcus carnosus ATCC 51365
# Type: functional
row,Compound,MIC [µg/mL]
1,COC(=O)[C@@H](N)CCB1O[C@@]2(C)CCC3C[C@@]2(O1)C3(C)C,> 64
2,COC(=O)[C@@H](N)CCB(O)O,> 64
3,N[C@@H](CCB(O)O)C(=O)O,> 64

# Source: ChEMBL document CHEMBL1133968, “Glutamyl-gamma-boronate inhibitors of bacterial Glu-tRNA(Gln) amidotransferase” (Bioorg Med Chem Lett, 2001)
